Data from ChEMBL document CHEMBL4229372, “Synthesis and anti-mitotic activity of 2,4- or 2,6-disubstituted- and 2,4,6-trisubstituted-2H-pyrazolo[4,3-c]pyridines” (2018).
Active and inactive are the calls of the source. No cut-off for these calls is given here.

Experiments:
MCF7 [1] = test: Cell cycle arrest in human MCF7 cells assessed as accumulation at G2/M phase at 10 uM after 24 hrs by propidium iodide staining-based flow cytometric analysis (reference value: 5.3%); type: functional
How it was run: (§1)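 MCF-7 cells in DMEM with 10% FBS and penicillin/streptomycin at 37 °C, 5% CO2. Asynchronous cells were treated 24 h, PBS-washed, trypsinized and quenched with 0.1% trypsin inhibitor. Staining used 5× citrate/IGEPAL/spermine/Tris buffer (pH 7.6) with 50 μg/mL propidium iodide. DNA content was read by 488 nm flow cytometry and cell-cycle phases modelled.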

MCF7 [2] = test: Cell cycle arrest in human MCF7 cells assessed as accumulation at S phase at 10 uM after 24 hrs by propidium iodide staining-based flow cytometric analysis (reference value: 34.1%); type: functional; how it was run: as §1
K562 [3] = test: Cell cycle arrest in human K562 cells assessed as accumulation at sub G1 phase at 10 uM after 24 hrs by propidium iodide staining-based flow cytometric analysis (reference value: 15%); type: functional
MCF7 [4] = test: Cell cycle arrest in human MCF7 cells assessed as accumulation at sub G1 phase at 10 uM after 24 hrs by propidium iodide staining-based flow cytometric analysis (reference value: 7.1%); type: functional; how it was run: as §1
K562 [5] = test: Cell cycle arrest in human K562 cells assessed as accumulation at G1 phase at 10 uM after 24 hrs by propidium iodide staining-based flow cytometric analysis (reference value: 34.6%); type: functional
MCF7 [6] = test: Cell cycle arrest in human MCF7 cells assessed as accumulation at G1 phase at 10 uM after 24 hrs by propidium iodide staining-based flow cytometric analysis (reference value: 60.7%); type: functional; how it was run: as §1
[7] = biological target: Cyclin-dependent kinase 1 (Homo sapiens) (UniProt P06493); test: Inhibition of CDK1 (unknown origin)
K562 [8] = test: Cell cycle arrest in human K562 cells assessed as accumulation at G2/M phase at 10 uM after 24 hrs by propidium iodide staining-based flow cytometric analysis (reference value: 15%); type: functional
K562 [9] = test: Cell cycle arrest in human K562 cells assessed as accumulation at S phase at 10 uM after 24 hrs by propidium iodide staining-based flow cytometric analysis (reference value: 50.3%); type: functional
K562 [10] = test: Growth inhibition of human K562 cells after 72 hrs by Calcein AM dye based fluorescence assay; type: functional; details: K562, 72 h
How it was run: (§2)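 Cells in DMEM with 10% FBS at 37 °C, 5% CO2, treated in triplicate with six doses for 72 h. Calcein AM was added for 1 h and live-cell fluorescence read at 485/538 nm. GI50 was taken from dose-response curves.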

MCF7 [11] = test: Growth inhibition of human MCF7 cells after 72 hrs by Calcein AM dye based fluorescence assay; type: functional; details: MCF7, 72 h; how it was run: as §2
K562 [12] = test: Cell cycle arrest in human K562 cells assessed as accumulation at S phase at 83 nM after 24 hrs by propidium iodide staining-based flow cytometric analysis (reference value: 50.3%); type: functional
K562 [13] = test: Cell cycle arrest in human K562 cells assessed as accumulation at G2/M phase at 83 nM after 24 hrs by propidium iodide staining-based flow cytometric analysis (reference value: 15%); type: functional
K562 [14] = test: Cell cycle arrest in human K562 cells assessed as accumulation at G2/M phase assessed as accumulation of histone H3 phosphorylation at serine 10 residues at 40 ng/ml uM after 24 hrs by propidium iodide staining-based flow cytometric analysis (reference value: 2.2%); type: functional
MCF7 [15] = test: Cell cycle arrest in human MCF7 cells assessed as accumulation at S phase at 83 nM after 24 hrs by propidium iodide staining-based flow cytometric analysis (reference value: 34.1%); type: functional; how it was run: as §1
K562 [16] = test: Cell cycle arrest in human K562 cells assessed as accumulation at G1 phase at 83 nM after 24 hrs by propidium iodide staining-based flow cytometric analysis (reference value: 34.6%); type: functional
MCF7 [17] = test: Cell cycle arrest in human MCF7 cells assessed as accumulation at sub G1 phase at 83 nM after 24 hrs by propidium iodide staining-based flow cytometric analysis (reference value: 7.1%); type: functional; how it was run: as §1
K562 [18] = test: Cell cycle arrest in human K562 cells assessed as accumulation at sub G1 phase at 83 nM after 24 hrs by propidium iodide staining-based flow cytometric analysis (reference value: 15%); type: functional
MCF7 [19] = test: Cell cycle arrest in human MCF7 cells assessed as accumulation at G1 phase at 83 nM after 24 hrs by propidium iodide staining-based flow cytometric analysis (reference value: 60.7%); type: functional; how it was run: as §1
MCF7 [20] = test: Cell cycle arrest in human MCF7 cells assessed as accumulation at G2/M phase at 83 nM after 24 hrs by propidium iodide staining-based flow cytometric analysis (reference value: 5.3%); type: functional; how it was run: as §1

Cyclin-dependent kinase 1 (Homo sapiens), sequence (P06493 whole entry, looked up): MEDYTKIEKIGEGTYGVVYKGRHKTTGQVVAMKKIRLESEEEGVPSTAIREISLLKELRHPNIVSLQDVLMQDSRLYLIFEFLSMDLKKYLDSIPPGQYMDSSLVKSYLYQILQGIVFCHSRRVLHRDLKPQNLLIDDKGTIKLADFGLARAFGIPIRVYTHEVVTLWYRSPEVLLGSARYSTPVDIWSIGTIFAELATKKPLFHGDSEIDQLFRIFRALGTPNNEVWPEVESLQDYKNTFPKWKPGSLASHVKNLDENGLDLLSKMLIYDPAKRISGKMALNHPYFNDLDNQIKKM

| Compound | Activity (MCF7 [1]) | Activity (MCF7 [2]) | Activity (K562 [3]) | Activity (MCF7 [4]) | Activity (K562 [5]) | Activity (MCF7 [6]) | inhibition [7] | Activity (K562 [8]) | Activity (K562 [9]) | GI50 (K562 [10]) | GI50 (MCF7 [11]) | Activity (K562 [12]) | Activity (K562 [13]) | Activity (K562 [14]) | Activity (MCF7 [15]) | Activity (K562 [16]) | Activity (MCF7 [17]) | Activity (K562 [18]) | Activity (MCF7 [19]) | Activity (MCF7 [20]) |
| --- | --- | --- | --- | --- | --- | --- | --- | --- | --- | --- | --- | --- | --- | --- | --- | --- | --- | --- | --- | --- |
| CCCCc1cc2nn(-c3ccccc3)cc2c(C(C)C)n1 | 9.4% | 24.5% | 47.1% | 7.8% | 26.7% | 66.1% | inactive | 29% | 44.2% | 12.9 µM | 33.3 µM |  |  |  |  |  |  |  |  |  |
| c1ccc(-n2cc3cnc(C4CC4)cc3n2)cc1 | 5.9% | 29.4% | 19.6% | 7.5% | 32.3% | 64.7% | inactive | 15.5% | 52.2% | 60.5 µM | 69.3 µM |  |  |  |  |  |  |  |  |  |
| CC(C)c1nccc2nn(-c3ccccc3)cc12 |  |  |  |  |  |  | inactive |  |  | > 100 µM | 98.8 µM |  |  |  |  |  |  |  |  |  |
| Cc1nc(C2CC2)cc2nn(-c3ccccc3)cc12 | 6.3% | 30.2% | 15.3% | 9% | 34.7% | 63.6% | inactive | 19.6% | 45.8% | 25.9 µM | 63.5 µM |  |  |  |  |  |  |  |  |  |
| c1ccc(-n2cc3cnccc3n2)cc1 |  |  |  |  |  |  | inactive |  |  | > 100 µM | > 100 µM |  |  |  |  |  |  |  |  |  |
| CCCCc1cc2nn(-c3ccccc3)cc2c(C)n1 | 27.5% | 24% | 40.8% | 19.3% | 28.2% | 48.5% | inactive | 41.4% | 30.5% | 8.5 µM | 11.1 µM |  |  |  |  |  |  |  |  |  |
| CC(C)c1nc(-c2ccccc2)cc2nn(-c3ccccc3)cc12 | 6.9% | 30.6% | 21.3% | 6.7% | 35.1% | 62.6% | inactive | 18.3% | 46.6% | 36.8 µM | 91 µM |  |  |  |  |  |  |  |  |  |
| CCCCc1cc2nn(-c3ccccc3)cc2cn1 | 33.7% | 30.3% | 37.7% | 31.1% | 24.8% | 36% | inactive | 62.3% | 12.8% | 6.7 µM | 13.3 µM |  |  |  |  |  |  |  |  |  |
| Cc1nc(-c2ccccc2)cc2nn(-c3ccccc3)cc12 | 14.1% | 20.5% | 46.2% | 11.9% | 13.7% | 65.5% | inactive | 50.2% | 36.1% | 6.3 µM | 11 µM |  |  |  |  |  |  |  |  |  |
| Cn1cc2cnc(-c3ccccc3)cc2n1 |  |  |  |  |  |  | inactive |  |  | > 100 µM | > 100 µM |  |  |  |  |  |  |  |  |  |
| Cc1nc(CCO)cc2nn(-c3ccccc3)cc12 |  |  |  |  |  |  | inactive |  |  | > 100 µM | > 100 µM |  |  |  |  |  |  |  |  |  |
| Cc1nc(-c2ccsc2)cc2nn(-c3ccccc3)cc12 | 31.6% | 31.2% | 45.7% | 22.7% | 26.2% | 37.2% | inactive | 44.6% | 29.2% | 10 µM | 22.2 µM |  |  |  |  |  |  |  |  |  |
| CCCCCc1cc2nn(-c3ccccc3)cc2c(C)n1 | 31.7% | 18.1% | 28.3% | 31.1% | 21.8% | 50.2% | inactive | 49.9% | 28.3% | 6.9 µM | 17 µM |  |  |  |  |  |  |  |  |  |
| c1ccc(-n2cc3cnc(-c4ccsc4)cc3n2)cc1 | 31.4% | 29.1% | 34.2% | 24.2% | 21.7% | 39.5% | inactive | 41.1% | 37.3% | 8.3 µM | 9.8 µM |  |  |  |  |  |  |  |  |  |
| Cc1nccc2nn(-c3ccccc3)cc12 |  |  |  |  |  |  | inactive |  |  | > 100 µM | > 100 µM |  |  |  |  |  |  |  |  |  |
| COC(=O)Nc1nc2cc(C(=O)c3cccs3)ccc2[nH]1 [NOCODAZOLE] |  |  |  |  |  |  |  |  |  |  |  | 26.8% | 69.7% | 33.2% | 49.9% | 3.6% | 32.1% | 49.4% | 14.4% | 35.7% |
| OCCc1cc2nn(-c3ccccc3)cc2cn1 |  |  |  |  |  |  | inactive |  |  | > 100 µM | > 100 µM |  |  |  |  |  |  |  |  |  |
| c1ccc(-c2cc3nn(-c4ccccc4)cc3cn2)cc1 | 17% | 26.2% | 43% | 14.3% | 19.8% | 56.8% | inactive | 74.7% | 5.5% | 3.4 µM | 4.8 µM |  |  |  |  |  |  |  |  |  |
